{"data": "Measured values of several laboratories", "target": "Serine/threonine-protein kinase TAO1 (TAOK1, Homo sapiens, UniProt Q7L7X3)", "One construct used (Q7L7X3 1-1001)": "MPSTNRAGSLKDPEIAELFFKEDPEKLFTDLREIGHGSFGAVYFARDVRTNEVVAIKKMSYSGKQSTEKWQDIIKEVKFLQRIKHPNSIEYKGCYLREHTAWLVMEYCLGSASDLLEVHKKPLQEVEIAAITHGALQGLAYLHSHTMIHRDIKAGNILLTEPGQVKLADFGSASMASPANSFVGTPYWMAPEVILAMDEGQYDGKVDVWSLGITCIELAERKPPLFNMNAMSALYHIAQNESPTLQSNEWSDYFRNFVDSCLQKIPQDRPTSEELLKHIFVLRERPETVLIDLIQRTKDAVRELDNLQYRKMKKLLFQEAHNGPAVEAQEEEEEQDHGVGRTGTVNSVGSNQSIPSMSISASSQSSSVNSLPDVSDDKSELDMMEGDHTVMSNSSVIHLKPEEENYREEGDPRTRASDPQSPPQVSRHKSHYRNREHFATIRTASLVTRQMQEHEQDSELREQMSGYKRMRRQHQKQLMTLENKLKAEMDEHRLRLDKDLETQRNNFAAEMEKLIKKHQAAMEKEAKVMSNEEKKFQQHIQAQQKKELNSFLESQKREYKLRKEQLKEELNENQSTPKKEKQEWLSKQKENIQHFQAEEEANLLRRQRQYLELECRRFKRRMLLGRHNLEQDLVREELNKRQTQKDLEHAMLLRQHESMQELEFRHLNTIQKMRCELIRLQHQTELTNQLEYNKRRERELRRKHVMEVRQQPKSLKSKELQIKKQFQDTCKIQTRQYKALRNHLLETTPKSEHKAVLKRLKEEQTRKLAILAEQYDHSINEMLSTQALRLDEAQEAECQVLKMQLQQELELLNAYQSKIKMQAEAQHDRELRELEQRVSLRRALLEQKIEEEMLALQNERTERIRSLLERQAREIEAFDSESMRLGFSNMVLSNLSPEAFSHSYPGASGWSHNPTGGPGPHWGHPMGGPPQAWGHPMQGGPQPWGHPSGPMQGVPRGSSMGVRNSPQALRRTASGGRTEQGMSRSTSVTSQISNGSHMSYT", "note": "Compare with care: the assays were run in different laboratories."}
{"Structure (SMILES)": "CN1CC(Oc2cnc(C#N)cc2-c2ccn3nc(NC(=O)C4CC4)cc3c2)C1", "test": "enzyme activity, inhibitor", "conditions": "1 µM", "measurement": "inhibition", "value": "-1%"}
{"Structure (SMILES)": "Nc1ncnc2occ(-c3ccc(NC(=O)Nc4cc(C(F)(F)F)ccc4F)cc3)c12", "test": "cell-free assay, inhibitor", "conditions": "20 µM", "measurement": "remaining signal", "value": "0.3%"}
{"Structure (SMILES)": "O=C(N1CCS(=O)(=O)CC1)N1C[C@H](c2ccc(OC(F)(F)F)cc2)C[C@H](c2nc(C3CC3)no2)C1", "test": "cell-free assay, competition with immobilised ligand", "conditions": "1 µM", "measurement": "remaining binding", "value": "100%"}
{"Structure (SMILES)": "Cc1ccc(C(=O)NCc2ccsc2)cc1C#Cc1cn(C(C)C)c2ncnc(N)c12", "test": "enzyme activity, inhibitor", "conditions": "1 µM", "measurement": "activity vs control", "value": "48%"}
{"Structure (SMILES)": "CN(C)C(=O)Cn1cc(-c2nc(C3(c4ccc(-c5cnc(N)nc5)cc4)CC3)no2)cn1", "test": "cell-free assay, competition with immobilised ligand", "conditions": "1 µM", "measurement": "remaining binding", "value": "86%"}
{"Structure (SMILES)": "CNC(=O)c1cc(Oc2ccc(NC(=O)Nc3ccc(Cl)c(C(F)(F)F)c3)cc2)ccn1", "test": "cell-free assay", "conditions": "0.5 µM", "measurement": "remaining signal", "value": "82%"}
{"Structure (SMILES)": "COc1cc(Nc2cnc(C#N)c(O[C@H](C)CN(C)C)n2)ncc1-c1cnn(C)c1", "test": "enzyme activity, inhibitor, radiometric", "conditions": "1 µM", "measurement": "remaining activity", "value": "87%"}
{"Structure (SMILES)": "FC(F)(F)Oc1cccc(-c2cnc3ccc(-c4ccncc4)nn23)c1", "test": "enzyme activity, inhibitor, radiometric", "conditions": "1 µM", "measurement": "activity vs control", "value": "83%"}
{"Structure (SMILES)": "O=C(Nc1cccnn1)N1CC(C/C=C/c2cncc(Oc3ccc(C(F)(F)F)cn3)n2)C1", "test": "cell-free assay, competition with immobilised ligand", "conditions": "1 µM", "measurement": "remaining binding", "value": "91%"}
{"Structure (SMILES)": "CC(C)(O)[C@H]1CC[C@H](Nc2ccc3ncc(-c4cccc(C(F)(F)F)c4)n3n2)CC1", "test": "enzyme activity, inhibitor", "conditions": "1 µM", "measurement": "remaining activity", "value": "82.6%"}
{"Structure (SMILES)": "COc1cc(Cl)c(C(=O)N[C@@H](CN[C@H]2CC[C@@H](N)CC2)Cc2ccc(C#N)cc2)cc1-c1ccc(CN[C@H](C)c2ccc(C)cc2)o1", "test": "enzyme activity, inhibitor", "conditions": "1 µM", "measurement": "remaining activity", "value": "97%"}
{"Structure (SMILES)": "COc1ccc2cc(OCC3(C(=O)O)CN(C(=O)c4ccc(F)cc4)C3)ccc2c1", "test": "cell-free assay, competition with immobilised ligand", "conditions": "1 µM", "measurement": "remaining binding", "value": "100%"}
{"Structure (SMILES)": "O=C1NC(=O)c2cc(Nc3ccc(F)cc3)c(Nc3ccc(F)cc3)cc21", "test": "cell-free assay", "conditions": "0.5 µM", "measurement": "remaining signal", "value": "90.3%"}
{"Structure (SMILES)": "Cc1nc(C2CCN(C(=O)c3ccc(OC(F)(F)F)cc3N)CC2)c2ncc(N3CCN(C)CC3)cc2n1", "test": "cell-free assay, competition with immobilised ligand", "conditions": "1 µM", "measurement": "remaining binding", "value": "100%"}
{"Structure (SMILES)": "Cc1sc(C(=O)NC2COC2)cc1-n1cc(NC(=O)Nc2c(F)cccc2Cl)cn1", "test": "enzyme activity, inhibitor", "conditions": "10 µM", "measurement": "remaining activity", "value": "108%"}
{"Structure (SMILES)": "Cc1c(C(=O)O)cc(-c2ccc(C3CCNCC3)cc2)c2ccc(-c3ccc(C(F)(F)F)cc3)cc12", "test": "binding, competition with immobilised ligand", "conditions": "1 µM", "measurement": "remaining binding", "value": "100%"}
{"Structure (SMILES)": "O=C(Nc1cnn(-c2csc(C(=O)NC3COC3)c2)c1)Nc1ccccc1Cl", "test": "enzyme activity, inhibitor", "conditions": "5 µM", "measurement": "remaining activity", "value": "122%"}
{"Structure (SMILES)": "FC(F)c1nc2ccccc2n1-c1nc(N2CCOCC2)nc(N2CCOCC2)n1", "test": "enzyme activity, inhibitor", "conditions": "10 µM", "measurement": "remaining activity", "value": "93%"}
{"Structure (SMILES)": "Clc1ccc(Nc2nnc(Cc3ccncc3)c3ccccc23)cc1", "test": "cell-free assay", "conditions": "0.5 µM", "measurement": "remaining signal", "value": "98.7%"}
{"Structure (SMILES)": "COc1cc(/C=C/C(=O)CC(=O)/C=C/c2ccc(O)c(OC)c2)ccc1O", "test": "enzyme activity, inhibitor", "conditions": "1 µM", "measurement": "activity vs control", "value": "84%"}
